Assay results published in ChEMBL document CHEMBL3425433, “Discovery of bicyclic pyrazoles as class III histone deacetylase SIRT1 and SIRT2 inhibitors” (Bioorg Med Chem Lett, 2015).
Active and inactive are the calls of the source. No cut-off for these calls is given here.

Tests used:
[1] = biological target: T1, NAD-dependent protein deacetylase sirtuin-1 (Homo sapiens, UniProt Q96EB6); experiment: Inhibition of His-tagged human recombinant SIRT1 expressed in Escherichia coli using Cbz-Lys(Ac)-AMC as substrate by fluorescence assay
T1 sequence (Q96EB6 whole entry): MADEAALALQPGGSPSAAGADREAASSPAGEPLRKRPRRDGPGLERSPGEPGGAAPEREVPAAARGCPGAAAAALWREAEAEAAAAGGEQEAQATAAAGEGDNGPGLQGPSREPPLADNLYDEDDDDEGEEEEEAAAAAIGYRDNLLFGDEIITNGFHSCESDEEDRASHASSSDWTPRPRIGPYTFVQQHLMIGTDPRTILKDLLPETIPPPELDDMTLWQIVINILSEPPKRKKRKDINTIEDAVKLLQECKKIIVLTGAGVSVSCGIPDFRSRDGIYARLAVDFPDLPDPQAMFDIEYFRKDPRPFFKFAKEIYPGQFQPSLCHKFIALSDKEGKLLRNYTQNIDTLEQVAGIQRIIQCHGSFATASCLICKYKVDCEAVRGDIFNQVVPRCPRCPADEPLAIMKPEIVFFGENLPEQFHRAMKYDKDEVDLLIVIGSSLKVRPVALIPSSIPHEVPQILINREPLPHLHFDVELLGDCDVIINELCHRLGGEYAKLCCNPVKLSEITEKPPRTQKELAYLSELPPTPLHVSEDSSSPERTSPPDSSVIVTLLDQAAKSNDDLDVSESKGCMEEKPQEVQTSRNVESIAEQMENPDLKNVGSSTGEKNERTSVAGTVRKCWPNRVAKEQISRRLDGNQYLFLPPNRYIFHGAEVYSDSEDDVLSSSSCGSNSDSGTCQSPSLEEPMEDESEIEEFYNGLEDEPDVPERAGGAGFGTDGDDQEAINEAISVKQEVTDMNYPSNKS

Histone deacetylase 1 = Histone deacetylase 1 (Homo sapiens, UniProt Q13547); experiment: Inhibition of HDAC1 (unknown origin)
Histone deacetylase 1, sequence (Q13547 whole entry): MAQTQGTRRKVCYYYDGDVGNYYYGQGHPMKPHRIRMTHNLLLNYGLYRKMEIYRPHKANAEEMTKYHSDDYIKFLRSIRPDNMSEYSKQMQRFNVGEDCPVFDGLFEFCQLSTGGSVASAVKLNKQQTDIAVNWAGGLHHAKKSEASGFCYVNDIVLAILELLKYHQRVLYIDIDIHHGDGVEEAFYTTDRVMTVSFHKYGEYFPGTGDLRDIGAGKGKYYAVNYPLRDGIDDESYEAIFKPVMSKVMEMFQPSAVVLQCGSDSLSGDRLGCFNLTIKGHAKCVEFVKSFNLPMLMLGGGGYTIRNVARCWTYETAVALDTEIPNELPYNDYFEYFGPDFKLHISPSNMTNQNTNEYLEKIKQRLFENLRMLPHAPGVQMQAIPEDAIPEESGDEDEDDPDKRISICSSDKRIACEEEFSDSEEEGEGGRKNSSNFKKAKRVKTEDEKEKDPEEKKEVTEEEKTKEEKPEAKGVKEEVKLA

[2] = biological target: T2, NAD-dependent protein deacetylase sirtuin-2 (Homo sapiens) (UniProt Q8IXJ6); experiment: Inhibition of His-tagged human recombinant SIRT2 expressed in Escherichia coli at 20 uM using Cbz-Lys(Ac)-AMC as substrate by fluorescence assay
T2 sequence (whole entry): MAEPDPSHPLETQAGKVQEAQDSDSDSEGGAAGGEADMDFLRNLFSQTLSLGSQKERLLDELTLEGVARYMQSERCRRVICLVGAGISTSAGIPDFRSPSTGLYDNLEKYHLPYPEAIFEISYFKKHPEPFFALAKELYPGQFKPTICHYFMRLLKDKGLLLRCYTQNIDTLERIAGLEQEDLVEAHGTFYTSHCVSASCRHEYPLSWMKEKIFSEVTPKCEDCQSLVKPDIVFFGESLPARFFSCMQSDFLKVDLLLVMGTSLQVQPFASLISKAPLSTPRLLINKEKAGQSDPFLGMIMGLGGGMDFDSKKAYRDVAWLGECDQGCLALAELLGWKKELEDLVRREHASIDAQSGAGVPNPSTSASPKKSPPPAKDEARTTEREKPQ
Summary of the method: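 Fluorescence deacetylase assay with in-house Cbz-Lys(Ac)-AMC substrate. Values are means of three experiments on racemic material. Single-point lines were tested at 20 µM, and less than 20% inhibition was scored as no inhibition.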

[3] = biological target: T3, Histone deacetylase 7 (Homo sapiens) (UniProt Q8WUI4); experiment: Inhibition of HDAC7 (unknown origin)
T3 sequence (whole entry): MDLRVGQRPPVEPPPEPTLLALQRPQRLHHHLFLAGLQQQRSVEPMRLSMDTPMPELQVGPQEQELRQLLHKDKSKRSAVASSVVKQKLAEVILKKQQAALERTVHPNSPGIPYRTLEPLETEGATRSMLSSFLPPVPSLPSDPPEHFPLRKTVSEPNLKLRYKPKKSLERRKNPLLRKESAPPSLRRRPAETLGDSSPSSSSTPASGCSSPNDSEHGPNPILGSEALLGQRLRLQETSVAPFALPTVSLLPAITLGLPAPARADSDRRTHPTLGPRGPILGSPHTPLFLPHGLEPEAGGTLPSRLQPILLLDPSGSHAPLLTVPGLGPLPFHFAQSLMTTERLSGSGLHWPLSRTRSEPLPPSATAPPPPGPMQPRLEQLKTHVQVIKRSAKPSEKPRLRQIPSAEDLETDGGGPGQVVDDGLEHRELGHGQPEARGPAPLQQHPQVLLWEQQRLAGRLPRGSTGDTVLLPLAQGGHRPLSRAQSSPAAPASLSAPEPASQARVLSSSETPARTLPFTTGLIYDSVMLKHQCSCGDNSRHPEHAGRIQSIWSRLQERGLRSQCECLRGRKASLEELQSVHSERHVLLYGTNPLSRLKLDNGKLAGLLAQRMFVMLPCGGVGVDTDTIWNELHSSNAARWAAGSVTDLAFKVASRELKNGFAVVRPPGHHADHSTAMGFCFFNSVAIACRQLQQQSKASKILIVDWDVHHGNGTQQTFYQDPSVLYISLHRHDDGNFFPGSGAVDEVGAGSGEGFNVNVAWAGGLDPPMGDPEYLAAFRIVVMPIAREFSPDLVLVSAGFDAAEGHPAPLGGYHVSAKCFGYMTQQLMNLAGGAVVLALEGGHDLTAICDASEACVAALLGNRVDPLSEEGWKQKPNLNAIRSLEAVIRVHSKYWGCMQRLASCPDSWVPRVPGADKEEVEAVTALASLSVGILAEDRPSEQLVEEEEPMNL

[4] = biological target: T4, Histone deacetylase 8 (Homo sapiens) (UniProt Q9BY41); experiment: Inhibition of HDAC8 (unknown origin)
T4 sequence (whole entry): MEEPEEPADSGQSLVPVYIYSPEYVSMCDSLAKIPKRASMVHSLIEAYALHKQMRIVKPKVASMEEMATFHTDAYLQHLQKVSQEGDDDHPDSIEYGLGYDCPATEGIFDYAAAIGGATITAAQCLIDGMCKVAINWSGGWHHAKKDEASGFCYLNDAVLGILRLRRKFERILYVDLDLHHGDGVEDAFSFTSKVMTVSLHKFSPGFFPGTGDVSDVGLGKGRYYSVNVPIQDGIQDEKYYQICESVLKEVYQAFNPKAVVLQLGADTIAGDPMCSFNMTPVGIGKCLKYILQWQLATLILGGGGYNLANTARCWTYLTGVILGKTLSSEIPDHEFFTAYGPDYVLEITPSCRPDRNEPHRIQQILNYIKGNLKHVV

Histone deacetylase 2 = Histone deacetylase 2 (Homo sapiens, UniProt Q92769); experiment: Inhibition of HDAC2 (unknown origin)
Histone deacetylase 2, sequence (Q92769 whole entry): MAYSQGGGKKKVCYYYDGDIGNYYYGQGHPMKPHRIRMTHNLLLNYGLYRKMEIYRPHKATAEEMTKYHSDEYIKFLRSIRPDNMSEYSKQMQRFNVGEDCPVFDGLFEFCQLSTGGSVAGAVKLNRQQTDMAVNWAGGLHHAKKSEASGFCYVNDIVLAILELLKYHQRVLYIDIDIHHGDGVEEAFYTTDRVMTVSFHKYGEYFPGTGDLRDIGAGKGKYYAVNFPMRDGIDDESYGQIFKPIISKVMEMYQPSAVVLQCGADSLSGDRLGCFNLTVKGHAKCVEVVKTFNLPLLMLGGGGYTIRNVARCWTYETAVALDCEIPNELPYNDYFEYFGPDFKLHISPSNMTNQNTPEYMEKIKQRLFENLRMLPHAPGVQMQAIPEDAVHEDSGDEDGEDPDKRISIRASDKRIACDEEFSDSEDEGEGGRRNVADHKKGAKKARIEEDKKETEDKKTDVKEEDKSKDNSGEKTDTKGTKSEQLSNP

[5] = biological target: T5, NAD-dependent protein deacetylase sirtuin-2 (Homo sapiens, UniProt Q8IXJ6); experiment: Inhibition of His-tagged human recombinant SIRT2 expressed in Escherichia coli using Cbz-Lys(Ac)-AMC as substrate by fluorescence assay
T5 sequence (Q8IXJ6 whole entry): T2 sequence (whole entry)

SMILES | IC50 [1] | inhibition (Histone deacetylase 1) | inhibition [2] | inhibition [3] | inhibition [4] | inhibition (Histone deacetylase 2) | IC50 [5] | IC50 (Histone deacetylase 1) | IC50 (Histone deacetylase 2)
NC(=O)C1CCCc2c(-c3ccc(Cl)c(F)c3)n[nH]c21 (racemic) | 2600 nM | inactive | 44% | inactive | inactive | inactive | – | – | –
NC(=O)C1CCCc2c(-c3ccc(Br)cc3)n[nH]c21 (racemic) | 1900 nM | inactive | 47% | inactive | inactive | inactive | – | – | –
NC(=O)C1CCCc2c(-c3nc4ccccc4s3)n[nH]c21 (racemic) | 2200 nM | inactive | – | inactive | inactive | inactive | 8300 nM | – | –
Cn1c(-c2n[nH]c3c2CCCC3C(N)=O)cc2ccccc21 (racemic) | 2700 nM | inactive | – | inactive | inactive | inactive | 7800 nM | – | –
NC(=O)C1CCCCc2c(-c3ccc(Cl)cc3)n[nH]c21 (racemic) | 2100 nM | inactive | – | inactive | inactive | inactive | 6800 nM | – | –
NC(=O)C1CCCc2c(-c3ccc(Cl)cc3)n[nH]c21 (racemic) | 1000 nM | inactive | 43% | inactive | inactive | inactive | – | – | –
NC(=O)C1CCCc2c(-c3cc4ccccc4o3)n[nH]c21 (racemic) | 3100 nM | inactive | – | inactive | inactive | inactive | 9000 nM | – | –
NC(=O)C1CCCc2c(-c3cc4ccccc4s3)n[nH]c21 (racemic) | 1700 nM | inactive | – | inactive | inactive | inactive | 5300 nM | – | –
NC(=O)C1CCCc2c(-c3cc(Br)cs3)n[nH]c21 (racemic) | 11000 nM | inactive | < 20% | inactive | inactive | inactive | – | – | –
Cc1ccc(-c2n[nH]c3c2CCCC3C(N)=O)cc1 (racemic) | 6200 nM | inactive | 36% | inactive | inactive | inactive | – | – | –
CC1(C)Cc2c(-c3ccc(Cl)cc3)n[nH]c2C(C(N)=O)C1 (racemic) | 800 nM | inactive | – | inactive | inactive | inactive | 1700 nM | – | –
NC(=O)C1CCCc2c(-c3ccc(Cl)c(Cl)c3)n[nH]c21 (racemic) | 1200 nM | – | – | – | – | – | 14800 nM | > 10000 nM | > 10000 nM
